Most compounds without a hit are left out; they make up all but 1.7% or so of the library.
CAL PDZ FP-1 – blocks peptide binding to the human CAL PDZ domain; Q9HD26; purified CAL PDZ, TMR-peptide fluorescence polarization, 1 h; inhibition, % at 24.9 µM; 300,000 compounds, 0.92% hits; AID 602252;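 active = mean inhibition of at least 30% with at least half of replicates also reaching 30%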
AI-2 QS mod – modulates the Vibrio harveyi AI-2 quorum sensing system | Vibrio harveyi JMH597 AI-2 luminescence/OD600 ratio, 9 h; stronger effect = lower value; strain lacks LuxN and CqsS sensors; 0 = neutral-control median | activity change, % at 7.5 µM | 300,000 compounds, 0.4% hits | AID 2094; in the data active = activity change below about -75%, passing the limit was not always enough;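 note: luminescence divided by OD600 gain over 9 h not by final OD600 alone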
CAL PDZ FP-2 – inhibitors of human CAL PDZ peptide binding; Q9HD26; purified CAL PDZ, TMR-peptide fluorescence polarization, 1 h; inhibition, % at 20 µM; 330,000 compounds, 0.02% hits;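 active = highest replicate inhibition of at least 40%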
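Test system: purified CerCALP PDZ construct; Compound dosing: one concentration, 20 µM compound; Also added: TMR-labelled reporter peptide T*-PRC34 bound in PDZ groove; Read-out: inhibition from polarization loss; Controls: unlabelled peptide and DMSO controls; Signal: FP readout, S and P plane fluorescence; Incubation: 1 h at RT.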
ARNT-TACC3 inh – disrupts binding between human ARNT and TACC3. Q9Y6A5. AlphaScreen His-ARNT PAS-B/GST-TACC3 binding, luminescence; TACC3 fragment carries E629A point mutation. inhibition, % at 9.99 µM. 390,000 compounds, 0.66% hits;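 active = mean inhibition of replicates at least 50% and at least half of replicates each reaching 50%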
Rce1 inh – blocks yeast Ras-converting enzyme. yeast membranes, quenched prenylated peptide cleavage fluorescence. 290,000 compounds, 0.27% hits. calls only. AID 2563. Q03530;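 active = fall in fluorescence gain of 50% or more versus controls, with final raw signal at or below 3038400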
Target sequence (Q03530 whole entry, looked up): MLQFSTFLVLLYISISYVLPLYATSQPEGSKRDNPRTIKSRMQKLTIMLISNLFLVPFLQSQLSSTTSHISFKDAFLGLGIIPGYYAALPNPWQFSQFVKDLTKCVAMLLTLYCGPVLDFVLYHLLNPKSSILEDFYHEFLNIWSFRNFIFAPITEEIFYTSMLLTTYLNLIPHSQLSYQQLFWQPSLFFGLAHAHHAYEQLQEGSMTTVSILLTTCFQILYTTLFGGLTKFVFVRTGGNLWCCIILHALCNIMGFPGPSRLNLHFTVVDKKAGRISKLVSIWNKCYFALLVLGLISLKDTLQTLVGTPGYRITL
A number is an active result.

CCOC(=O)N1CCN(C(=O)C2CCN(C(=O)c3ccc([N+](=O)[O-])cc3)CC2)CC1 was read as CAL PDZ FP-1 77, AI-2 QS mod inactive, CAL PDZ FP-2 inactive, ARNT-TACC3 inh inactive and Rce1 inh inactive.
For CCN(CC)CCN(C(=O)c1cc2ccccc2cc1OC)c1nc2ccc(OC)cc2s1 the results were CAL PDZ FP-1 inactive, AI-2 QS mod inactive, CAL PDZ FP-2 inactive, ARNT-TACC3 inh inactive and Rce1 inh inactive.
For CN(C)CCN(C(=O)c1ccc2c(c1)OCCO2)c1nc2cc3c(cc2s1)OCO3 the results were CAL PDZ FP-1 inactive, AI-2 QS mod inactive, CAL PDZ FP-2 inactive, ARNT-TACC3 inh inactive and Rce1 inh inactive.
Screening CCOC(=O)C1(Cc2ccccc2Cl)CCN(S(C)(=O)=O)CC1 returned CAL PDZ FP-1 inactive, AI-2 QS mod inactive, CAL PDZ FP-2 inactive, ARNT-TACC3 inh inactive and Rce1 inh inactive.
`c1ccc(Nc2cccc(Nc3ccccc3)n2)cc1` gave CAL PDZ FP-1 inactive, AI-2 QS mod inactive, CAL PDZ FP-2 inactive, ARNT-TACC3 inh inactive and Rce1 inh active.
`Nc1nc2c(ncn2[C@H]2C[C@H](O)[C@@H](CO)O2)c(=O)[nH]1` gave CAL PDZ FP-1 inactive, AI-2 QS mod inactive, CAL PDZ FP-2 inactive, ARNT-TACC3 inh inactive and Rce1 inh inactive.
O=C(C1CCN(S(=O)(=O)c2ccc(Cl)cc2)CC1)N1CCCCCCC1 was read as CAL PDZ FP-1 inactive, AI-2 QS mod inactive, CAL PDZ FP-2 inactive, ARNT-TACC3 inh inactive and Rce1 inh inactive.
COc1ccc(C2NN=C(c3ccc(C)cc3)S2)cc1 (centres undefined) was read as CAL PDZ FP-1 41, AI-2 QS mod inactive, CAL PDZ FP-2 inactive, ARNT-TACC3 inh inactive and Rce1 inh inactive.
`COCCCNC(=S)N(CCCO)Cc1cc2cc3c(cc2[nH]c1=O)OCCO3` gave CAL PDZ FP-1 42, AI-2 QS mod inactive, CAL PDZ FP-2 inactive, ARNT-TACC3 inh inactive and Rce1 inh inactive.
For CO/N=C(/CS(=O)Cc1ccccc1Cl)c1ccc(Cl)cc1Cl (centres undefined) the results were CAL PDZ FP-1 inactive, AI-2 QS mod inactive, CAL PDZ FP-2 inactive, ARNT-TACC3 inh inactive and Rce1 inh inactive.
Screening COc1cccc(C=Nc2ccccc2C(=O)Nc2nccs2)c1OC returned AI-2 QS mod inactive, CAL PDZ FP-2 inactive, ARNT-TACC3 inh inactive and Rce1 inh inactive.
Screening COc1cccc(/C=N/NC(=O)N/N=C/c2cccc(OC)c2O)c1O returned CAL PDZ FP-1 inactive, AI-2 QS mod inactive, CAL PDZ FP-2 inactive, ARNT-TACC3 inh inactive and Rce1 inh inactive.
`C=CCOc1ccc(/C=C/C(=O)OCC(=O)N2CCN(S(=O)(=O)c3ccc(C)cc3C)CC2)cc1` gave CAL PDZ FP-1 47 and CAL PDZ FP-2 inactive.
O=S(=O)(c1cccc(-c2n[nH]c(=S)o2)c1)N1CCOCC1 was read as CAL PDZ FP-1 97.6, AI-2 QS mod inactive, CAL PDZ FP-2 inactive, ARNT-TACC3 inh inactive and Rce1 inh inactive.
For Cc1ccc2c(c1)C(=O)C(=O)N2CCCOc1ccccc1 the results were CAL PDZ FP-1 inactive, AI-2 QS mod inactive, CAL PDZ FP-2 inactive, ARNT-TACC3 inh inactive and Rce1 inh active.
For O=C1NC(=O)/C(=C\c2ccc(N3CCOCC3)o2)N1 the results were CAL PDZ FP-1 inactive, AI-2 QS mod inactive, CAL PDZ FP-2 inactive, ARNT-TACC3 inh inactive and Rce1 inh inactive.
Screening COCCn1c(SCC(=O)Nc2ccc(OC)c(S(N)(=O)=O)c2)nc2ccccc2c1=O returned CAL PDZ FP-1 41.3, AI-2 QS mod inactive, CAL PDZ FP-2 inactive, ARNT-TACC3 inh inactive and Rce1 inh inactive.
`Cn1cnc(S(=O)(=O)N2CCCCN3[C@@H](CO)[C@H](c4ccc(C#CC5CCCC5)cc4)[C@@H]3C2)c1` gave ARNT-TACC3 inh inactive.
For Cc1occc1C(=O)N/N=C/C=C\c1ccccc1[N+](=O)[O-] the results were CAL PDZ FP-1 inactive, AI-2 QS mod inactive, CAL PDZ FP-2 inactive and Rce1 inh inactive.
`O=C(O)c1ccccc1CSc1nnnn1-c1ccccc1` gave CAL PDZ FP-1 81, AI-2 QS mod inactive, ARNT-TACC3 inh inactive and Rce1 inh inactive.
For COc1ccc(CN(C)Cc2nc(Cc3cccc(F)c3)no2)c2cccnc12 the results were CAL PDZ FP-1 inactive, AI-2 QS mod inactive, CAL PDZ FP-2 inactive, ARNT-TACC3 inh inactive and Rce1 inh inactive.
`Cc1cc(C(=O)OCC(=O)Nc2cccc(S(=O)(=O)N(C)C)c2)c(C)o1` gave CAL PDZ FP-1 inactive, AI-2 QS mod -89, CAL PDZ FP-2 inactive, ARNT-TACC3 inh inactive and Rce1 inh inactive.
Screening CC1COCC(C)N1C1=C(Cl)C(=O)c2ccccc2C1=O (centres undefined) returned CAL PDZ FP-1 inactive, CAL PDZ FP-2 inactive and ARNT-TACC3 inh 30.0.
